Data: ChEMBL document CHEMBL1125658, “Synthesis and properties of some peptide analogues of actinomycin D” (1991)
Values after ≈ are worked out from the molar mass of the structure shown. Starred links: 1 amine or outer side, 2 acyl side, 3 side chain; linkers in the order of their positions; H or OH if unused. Positions of bridges follow the written chain, without caps; N, C: chain ends. Non-standard residues stand in square brackets, D forms with d. Residues, ends and D or L forms follow the SMILES beside them. Chains are numbered I, II in the order given. Actinocin(1to9) = Cc1c2oc3c(C)ccc(C(=O)[*:2])c3nc-2c(C(=O)[*:1])c(N)c1=O; NMeV = CN[C@H](C(=O)O)C(C)C; Sar = CNCC(=O)O

Tests used:
Format in all cases: functional
Staphylococcus aureus = assay: Compound was tested for its antibacterial activity against Staphylococcus aureus
How it was run: (§1)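 Overnight culture in trypticase soy broth at 37 °C, 0.1 mL subcultured into 50 mL fresh TSB and grown 8 h. Then 0.1 mL of the rapidly growing culture was diluted into a further 50 mL TSB. 0.1 mL of this dilution inoculated into 2 mL TSB per tube for MIC determination.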

Bacillus subtilis = assay: Compound was tested for its antibacterial activity against Bacillus subtilis; how it was run: as §1
Mus musculus = assay: Compound was tested in vivo for its antitumor activity against B16 melanocarcinoma in mice by determining its median survival time at dose of 0.256 mg/Kg

| SMILES | MIC (Staphylococcus aureus) | MIC (Bacillus subtilis) | T/C (Mus musculus) |
| --- | --- | --- | --- |
| Cc1c2oc3c(C)ccc(C(=O)N[C@@H]4C(=O)N[C@H](C(C)C)C(=O)N5CCC[C@H]5C(=O)N(C)CC(=O)N(C)[C@@H](CC(C)C)C(=O)O[C@@H]4C)c3nc-2c(C(=O)N[C@@H]2C(=O)N[C@H](C(C)C)C(=O)N3CCC[C@H]3C(=O)N(C)CC(=O)N(C)[C@@H](CC(C)C)C(=O)O[C@@H]2C)c(N)c1=O | 0.5 µg/mL (≈ 0.39 µM) | 0.2 µg/mL (≈ 0.156 µM) |  |
| Cc1c2oc3c(C)ccc(C(=O)N[C@@H]4C(=O)N[C@H](C(C)C)C(=O)N5CCC[C@H]5C(=O)N(C)CC(=O)N(C)[C@@H](C(C)C)C(=O)O[C@@H]4C)c3nc-2c(C(=O)N[C@@H]2C(=O)N[C@H](C(C)C)C(=O)N3CCC[C@H]3C(=O)N(C)CC(=O)N(C)[C@@H](C(C)C)C(=O)O[C@@H]2C)c(N)c1=O [DACTINOMYCIN] (I: T[dV]P[Sar][NMeV] / II: T[dV]P[Sar][NMeV]; ester I:1-I:C, II:1-II:C; linker I:N-II:N via Actinocin(1to9)) | 0.25 µg/mL (≈ 0.199 µM) | 0.09 µg/mL (≈ 0.0717 µM) | 165 |
